Laboratory results as given in paper PMC4279188 (Theranostics, 2015).

Experiments:
Akt = experiment: Western blot of HUVECs, phosphorylated Akt; format: cell-based, human; conditions: co-treatment with PEG-Ex4
Outline: (§1)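 HUVEC lysates were prepared in RIPA buffer and protein was quantified by BCA. Proteins were resolved by SDS-PAGE and transferred to nitrocellulose, then blocked in 5% milk. Blots were probed overnight at 4 °C with anti-VEGF or anti-pAkt plus anti-β-actin, followed by secondary antibodies. Detection was by chemiluminescence on X-ray film. pAkt blots were stripped at 50 °C for 30 min and reprobed for total Akt. Data are mean ± SEM.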

VEGF = experiment: Western blot of HUVECs, VEGF; format: cell-based, human; conditions: co-treatment with PEG-Ex4
Outline: as §1

[1] = breakdown by dipeptidyl peptidase-4 (DPP4); no reference given for the value; cited from earlier work

Compound | effect of PEG-Ex4 on p-Akt in HUVECs, inhibition by co-treatment (Akt) | effect of PEG-Ex4 on VEGF expression in HUVECs, inhibition by co-treatment (VEGF) | half-life, in words [1]
O=c1cc(N2CCOCC2)oc2c(-c3ccccc3)cccc12 [LY294002] | abolished the effect of PEG-Ex4 on p-Akt | abolished | 
exendin-4(9-39) | abolished the effect of PEG-Ex4 on p-Akt | abolished | 
glucagon-like peptide-1 [GLP-1] |  |  | a few minutes
